{"source": "paper PMC9064899", "about": "(The FEBS journal, 2021)", "key": {"UBIAD1 R54A": {"biological_target": "T1, UBIAD1 R54A (Homo sapiens, UniProt Q9Y5Z9, R54A)", "T1 sequence (Q9Y5Z9 1-338 R54A)": "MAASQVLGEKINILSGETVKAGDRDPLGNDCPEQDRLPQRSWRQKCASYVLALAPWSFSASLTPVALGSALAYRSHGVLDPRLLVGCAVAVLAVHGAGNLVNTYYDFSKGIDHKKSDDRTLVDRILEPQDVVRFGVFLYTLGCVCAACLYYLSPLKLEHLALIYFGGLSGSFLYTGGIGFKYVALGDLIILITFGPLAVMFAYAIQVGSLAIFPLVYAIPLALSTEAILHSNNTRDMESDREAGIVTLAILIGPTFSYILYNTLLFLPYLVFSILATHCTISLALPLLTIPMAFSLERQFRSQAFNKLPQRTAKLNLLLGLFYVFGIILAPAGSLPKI", "assay": "Cell-based UBIAD1 functional assay", "in_short": "(§1)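 Wild-type or mutant human UBIAD1 in pCI-neo was transiently transfected into Ubiad1-knockout FIXgla-PC/HEK293 cells (DMEM/F12, 10% FBS). […] After 24 h, carboxylated FIXgla-PC in the medium was measured by ELISA. Activity was normalized to wild type (100%), and EC50 came from a curve fit. Mean ± SD, n=3 independent experiments.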"}, "UBIAD1 K181A": {"biological_target": "T2, UBIAD1 K181A (Homo sapiens, UniProt Q9Y5Z9, K181A)", "T2 sequence (Q9Y5Z9 1-338 K181A)": "T1 sequence (Q9Y5Z9 1-338 R54A) with A54R, K181A", "assay": "Cell-based UBIAD1 functional assay", "in_short": "as §1"}, "UBIAD1 N102S": {"biological_target": "T3, UBIAD1 N102S (Homo sapiens, UniProt Q9Y5Z9, N102S)", "T3 sequence (Q9Y5Z9 1-338 N102S)": "T1 sequence (Q9Y5Z9 1-338 R54A) with A54R, N102S", "assay": "Cell-based UBIAD1 functional assay", "in_short": "as §1"}, "UBIAD1 D112N": {"biological_target": "T4, UBIAD1 D112N (Homo sapiens, UniProt Q9Y5Z9, D112N)", "T4 sequence (Q9Y5Z9 1-338 D112N)": "T1 sequence (Q9Y5Z9 1-338 R54A) with A54R, D112N", "assay": "Cell-based UBIAD1 functional assay", "in_short": "as §1"}, "UBIAD1 C147S": {"biological_target": "T5, UBIAD1 C147S (Homo sapiens, UniProt Q9Y5Z9)", "T5 sequence (Q9Y5Z9 2-338)": "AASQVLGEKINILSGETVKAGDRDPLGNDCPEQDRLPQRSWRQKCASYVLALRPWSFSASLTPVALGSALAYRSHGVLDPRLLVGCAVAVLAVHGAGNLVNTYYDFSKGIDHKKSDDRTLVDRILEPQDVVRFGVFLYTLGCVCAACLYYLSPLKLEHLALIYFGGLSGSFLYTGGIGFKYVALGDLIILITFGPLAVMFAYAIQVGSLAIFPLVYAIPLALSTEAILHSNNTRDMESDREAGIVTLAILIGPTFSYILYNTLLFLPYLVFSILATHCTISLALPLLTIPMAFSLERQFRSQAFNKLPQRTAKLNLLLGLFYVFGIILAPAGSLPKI", "assay": "Cell-based UBIAD1 functional assay", "settings": "1 μM vitamin K3", "in_short": "as §1"}, "UBIAD1 D240N": {"biological_target": "T6, UBIAD1 D240N (Homo sapiens, UniProt Q9Y5Z9, D240N)", "T6 sequence (Q9Y5Z9 1-338 D240N)": "T1 sequence (Q9Y5Z9 1-338 R54A) with A54R, D240N", "assay": "Cell-based UBIAD1 functional assay", "in_short": "as §1"}, "[1]": {"test_system": "UBIAD1-deficient FIXgla-PC/HEK293 reporter cells", "assay": "VKD carboxylation of FIXgla-PC supported by K vitamins in UBIAD1-knockout cells", "format": "cell-based, human", "settings": "UBIAD1-deficient (knockout) FIXgla-PC/HEK293 cells", "in_short": "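Ubiad1-knockout FIXgla-PC/HEK293 reporter cells were cultured for 24 h with increasing concentrations of vitamin K1, MK-4, vitamin K3, or menaquinones with 1–4 or 7 isoprene units. K vitamin stocks were made in polyethoxylated castor oil. Carboxylated FIXgla-PC was determined by ELISA, and half-maximal stimulation concentration (EC50) came from curve fitting. Mean ± SD.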"}}, "note": "Numbering of substitutions follows the chain as printed."}
{"molecule": "CC1=CC(=O)c2ccccc2C1=O", "note": "[vitamin K3, menadione]", "values": [{"measurement": "EC50", "setting": "UBIAD1 R54A", "result": "0.084 ± 0.0116", "unit": "µM"}, {"measurement": "Vitamin K-dependent carboxylation Activity ± SD", "setting": "UBIAD1 R54A; R54A, 1 μM vitamin K3", "result": "79.8 ± 2.6", "unit": "%"}, {"measurement": "EC50", "setting": "UBIAD1 K181A", "result": "0.0119 ± 0.0004", "unit": "µM"}, {"measurement": "Vitamin K-dependent carboxylation Activity ± SD", "setting": "UBIAD1 K181A; K181A, 1 μM vitamin K3", "result": "101.7 ± 3", "unit": "%"}, {"measurement": "EC50", "setting": "UBIAD1 N102S", "result": "0.0039 ± 0.0003", "unit": "µM"}, {"measurement": "Vitamin K-dependent carboxylation Activity ± SD", "setting": "UBIAD1 N102S; N102S, 1 μM vitamin K3", "result": "98.2 ± 3", "unit": "%"}, {"measurement": "EC50", "setting": "UBIAD1 D112N", "result": "0.0064 ± 0.0006", "unit": "µM"}, {"measurement": "Vitamin K-dependent carboxylation Activity ± SD", "setting": "UBIAD1 D112N; D112N, 1 μM vitamin K3", "result": "109.6 ± 5.2", "unit": "%"}, {"measurement": "Vitamin K-dependent carboxylation Activity ± SD", "setting": "UBIAD1 C147S", "result": "100.5 ± 3.7", "unit": "%"}, {"measurement": "EC50", "setting": "UBIAD1 D240N", "result": "0.0112 ± 0.0015", "unit": "µM"}, {"measurement": "Vitamin K-dependent carboxylation Activity ± SD", "setting": "UBIAD1 D240N; D240N, 1 μM vitamin K3", "result": "107.8 ± 2.5", "unit": "%"}, {"measurement": "support of VKD carboxylation of reporter protein", "setting": "[1]", "result": "fails to carboxylate the reporter protein"}]}
